Assay [1] has as its system Human immunodeficiency virus 1. In words: Log of effective concentration against human immunodeficiency virus type 1 using cell-based replication assay in MT-4 cells. Format: functional, organism-based. The settings on record: Human immunodeficiency virus 1, MT4. The essentials:
(§1)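 MT4 cells (150 000 cells/mL) infected with HIV-1/LAI wild type at 200 CCID50, with serial compound concentrations in 384-well format. Replication is read as GFP expression driven by HIV-tat acting on an LTR-GFP reporter. Incubation 3 days at 37 °C, 5% CO2. EC50/pEC50 are taken from dose-response curves of percent inhibition.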

Assay [2] has as its system Human immunodeficiency virus 1. Kind of assay: Log of cytotoxic concentration against human immunodeficiency virus type 1 using cell-based replication assay in MT-4 cells. Format: functional, MT4. The essentials:
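Mock-infected MT4 cells (150 000 cells/mL) get the same compound concentration range and are incubated 3 days at 37 °C, 5% CO2, in parallel with the HIV-infected cultures. Toxicity is scored as reduced GFP reporter expression. CC50/pCC50 come from dose-response curves of percent inhibition.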

Assay [3] deals with T1, Human immunodeficiency virus type 1 integrase (Human immunodeficiency virus 1, UniProt Q7ZJM1). In words: Log of inhibitory concentration against human immunodeficiency virus type 1 integrase. The essentials: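 Strand transfer ELISA using recombinant His-tagged HIV-1 integrase expressed in E. coli BL21(DE3). 20 nM biotinylated processed viral DNA substrate is preincubated with 300 nM integrase for 5 min at 37 °C. Serial compound dilutions and 50 nM target DNA are then added in 20 mM Hepes pH 7.5, 25 mM NaCl, 5 mM MnCl2, 2 mM DTT, 50 µg/mL BSA and incubated 2 h at 37 °C. Products are captured on streptavidin plates, detected with anti-FITC peroxidase antibody and read by chemiluminescence.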

Assay [4] addresses T1, Human immunodeficiency virus type 1 integrase. Kind of assay: Inhibitory concentration against human immunodeficiency virus type 1 integrase.
The subject of assay [5] is Human immunodeficiency virus 1. Kind of assay: Effective concentration against human immunodeficiency virus type 1 using cell-based replication assay in MT-4 cells. Format: functional, organism-based. The settings on record: Human immunodeficiency virus 1, MT4. Put shortly: as §1

The term EC50 denotes the midpoint of the concentration-response curve. Read a low EC50 as a more potent agent. The pCC50 is the CC50 on a negative log10 scale, so that one unit is a factor of ten. A word on the IC50: it is the concentration at which inhibition is half-maximal. A low value points to higher potency. A word on the EC95: it is the point of the concentration-response curve where the effect stands at 95%.

Structures are written as SMILES. A value given as a limit tells only on which side of the number the result lay.

T1 sequence (Q7ZJM1 whole entry): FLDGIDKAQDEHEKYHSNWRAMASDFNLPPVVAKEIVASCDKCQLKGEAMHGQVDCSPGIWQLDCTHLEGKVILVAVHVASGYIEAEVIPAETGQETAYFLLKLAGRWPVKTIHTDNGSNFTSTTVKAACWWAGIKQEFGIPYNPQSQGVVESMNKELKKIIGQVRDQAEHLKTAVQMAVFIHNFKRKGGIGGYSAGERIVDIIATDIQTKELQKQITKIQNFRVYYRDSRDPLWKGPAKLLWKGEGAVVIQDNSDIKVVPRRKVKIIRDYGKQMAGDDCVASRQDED

For `COc1ccc(CN2C(=O)c3c(c(O)c4nccnc4c3O)C2=O)cc1`, it took 3.63 µM to reach a half-maximal effect in assay [1] (EC50). Further, the pCC50 in assay [2] is 4.64. The compound further showed an IC50 in assay [3] of 0.562 µM.
For the compound `O=C1c2c(c(O)c3nccnc3c2O)C(=O)N1Cc1cccc(-c2ccccc2F)c1`, the EC50 in assay [1] was 13.2 µM. The compound further displayed a pCC50 in assay [2] of 4.82. Besides, the IC50 in assay [3] was 0.501 µM.
Turning to `O=C1c2c(c(O)c3nccnc3c2O)C(=O)N1Cc1ccc(-c2ccccc2F)cc1`, the EC50 in assay [1] is 14.8 µM. In addition, the pCC50 in assay [2] was 4.83. This compound also had an IC50 in assay [3] of 1 µM.
Turning to `O=C1c2c(c(O)c3nccnc3c2O)C(=O)N1CCc1ccc2c(c1)OCO2`, the concentration giving a half-maximal response (EC50) in assay [1] was 11 µM. The same compound had an IC50 in assay [3] of 1.41 µM.
`O=C(c1ccccc1)N1CCC(N2C(=O)c3c(c(O)c4nccnc4c3O)C2=O)CC1`: the EC50 in assay [1] is > 32.4 µM. In addition, the pCC50 in assay [2] was <4.49. This compound also had an IC50 in assay [3] of 2.4 µM.
`COc1ccc(CN2C(=O)c3c(c(O)c4nccnc4c3O)C2=O)c(OC)c1` gave an EC50 in assay [1] of 13.5 µM. Further, the pCC50 in assay [2] is listed as 4.77. The same compound showed an IC50 in assay [3] of 0.427 µM.
For `COc1ccccc1CN1C(=O)c2c(c(O)c3nccnc3c2O)C1=O`, in that order: 3.8 µM, 4.81 and 0.813 µM.
In turn, `O=C1c2c(c(O)c3nccnc3c2O)C(=O)N1Cc1ccccc1Br` showed an EC50 in assay [1] of 15.1 µM. The same compound gave a pCC50 in assay [2] of 4.75. The compound also had an IC50 in assay [3] of 0.631 µM.
For `COc1ccc(OC)c(CN2C(=O)c3c(c(O)c4nccnc4c3O)C2=O)c1` the same measures were 4.79 µM, 4.73 and 0.776 µM.
For the compound `CN1C(=O)c2c(c(O)c3nccnc3c2O)C1=O`, in assay [1], the EC50 was > 32.4 µM. Moreover, in assay [2], the pCC50 was <4.49. Further, the IC50 in assay [3] was 49 µM.
Consider `COc1cccc(CN2C(=O)c3c(c(O)c4nccnc4c3O)C2=O)c1OC`, for which, in assay [1], the midpoint of the response, the EC50, lay at 4.9 µM. Besides, the pCC50 in assay [2] stood at 4.72. In assay [3], this compound showed an IC50 of 0.427 µM.
`COc1cccc(OC)c1CN1C(=O)c2c(c(O)c3nccnc3c2O)C1=O` showed an EC50 in assay [1] of 5.37 µM. Also, the pCC50 in assay [2] came out at 5.09. In assay [3], this compound gave an IC50 of 2 µM.
Turning to `O=C1c2c(c(O)c3nccnc3c2O)C(=O)N1C1CCCC1`, the EC50 in assay [1] is > 32.4 µM. Also, the pCC50 in assay [2] worked out at 4.55. The compound also gave an IC50 in assay [3] of 10.5 µM.
For `O=C1c2c(c(O)c3nccnc3c2O)C(=O)N1Cc1cccc(C(F)(F)F)c1`, the EC50 in assay [1] was 9.77 µM. In assay [2], the pCC50 was 4.77. The compound further gave an IC50 in assay [3] of 0.427 µM.
Turning to `Cc1ccc2c(O)c3c(c(O)c2n1)C(=O)N(Cc1cccc(Br)c1)C3=O`, the EC50 in assay [1] was 7.59 µM. In addition, the negative-log CC50 (pCC50) in assay [2] is listed as 4.78. In assay [3], the IC50 was 0.257 µM.
For `O=C1c2c(c(O)c3nccnc3c2O)C(=O)N1c1ccc2c(c1)OCO2`, in that order: > 32.4 µM, <4.49 and 10 µM.
For `O=C1c2c(c(O)c3nccnc3c2O)C(=O)N1Cc1cccc(F)c1` the same measures were 5.37 µM, 4.77 and 0.562 µM.
For `Cc1ccc(CN2C(=O)c3c(c(O)c4nccnc4c3O)C2=O)cc1`, the EC50 in assay [1] is 1.78 µM. In assay [2], the negative logarithm of the CC50 (pCC50) was 4.86. In addition, the IC50 in assay [3] is 1.58 µM.
In turn, `O=C1c2c(c(O)c3nccnc3c2O)C(=O)N1Cc1ccc(OC(F)(F)F)cc1` showed an EC50 in assay [1] of 1.35 µM. For the same compound, in assay [2], the negative-log CC50 (pCC50) was 5.6. The compound also had an IC50 in assay [3] of 2.04 µM.
Turning to `O=C1c2c(c(O)c3nccnc3c2O)C(=O)N1Cc1ccc2c(c1)OCO2`, in assay [1], a half-maximal response (EC50) required 3.16 µM. In addition, in assay [2], the pCC50 is reported as <4.49. This compound also had an IC50 in assay [3] of 0.562 µM.
Consider `CC(C)Oc1ccc(Cc2ccccc2)cc1/C(O)=C/C(=O)C(=O)O`, for which the IC50 in assay [4] worked out at 0.05 µM.
As to `O=S1(=O)CCCCN1c1nc(/C(O)=N/Cc2ccc(F)cc2)c(O)c2ncccc12`, in assay [5], the EC95 turned out to be 0.1 µM. Moreover, the IC50 in assay [4] was found to be 0.01 µM.
Consider `O=C1c2c(c(O)c3nnccc3c2O)C(=O)N1Cc1cccc(Br)c1`, for which it took 21.4 µM to reach a half-maximal effect in assay [1] (EC50). The pCC50 in assay [2] was <4.49. For the same compound, half-maximal inhibition in assay [3] (IC50) was put at 3.63 µM.
For the compound `O=C1c2c(c(O)c3nccnc3c2O)C(=O)N1Cc1ccc(F)cc1`, in assay [1], it took 1.55 µM to reach a half-maximal effect (EC50). Besides, in assay [2], the pCC50 is given as 4.69. In assay [3], this compound showed an IC50 of 0.417 µM.
On to `O=C1c2c(c(O)c3nccnc3c2O)C(=O)N1Cc1cc(Cl)cc(Cl)c1`, for which the EC50 in assay [1] was 0.724 µM. Besides, the pCC50 in assay [2] worked out at 4.72. Also, in assay [3], the IC50 is 0.186 µM.
For `O=C1c2c(c(O)c3nccnc3c2O)C(=O)N1Cc1cc(F)cc(F)c1` the same measures were 16.6 µM, <4.49 and 0.372 µM.
In assay [1], `C[C@@H](c1ccccc1)N1C(=O)c2c(c(O)c3nccnc3c2O)C1=O` showed an EC50 of 15.1 µM. Besides, the pCC50 in assay [2] is recorded as 4.81. Also, in assay [3], inhibition was half-maximal at 2.04 µM (IC50).
`O=C1c2c(c(O)c3ncccc3c2O)C(=O)N1Cc1cccc(Br)c1`: the EC50 in assay [1] is 3.09 µM. The compound further returned a pCC50 in assay [2] of 5.21. The compound further gave an IC50 in assay [3] of 0.38 µM.
In the case of `O=C1c2c(c(O)c3nccnc3c2O)C(=O)N1Cc1cccc(Cl)c1`, the EC50 in assay [1] was 0.977 µM. For the same compound, in assay [2], the pCC50 was 4.73. Further, in assay [3], the IC50 was 0.219 µM.
On to `O=C1c2c(c(O)c3nccnc3c2O)C(=O)N1CC1CCCCC1`, for which the midpoint of the response in assay [1], the EC50, lay at 3.47 µM. In assay [2], this compound returned a pCC50 of 5.19. Further, in assay [3], the IC50 was 2.19 µM.
In turn, `O=C1c2c(c(O)c3nccnc3c2O)C(=O)N1Cc1ccc(-c2ccccc2)cc1` showed an EC50 in assay [1] of 2.57 µM. Besides, the pCC50 in assay [2] amounted to 5.47. Also, it took 1.45 µM to reach half-maximal inhibition in assay [3] (IC50).
With `O=C1c2c(c(O)c3nccnc3c2O)C(=O)N1Cc1ccc(F)c(Cl)c1`, the EC50 in assay [1] was 3.09 µM. The pCC50 in assay [2] worked out at 4.7. This compound showed an IC50 in assay [3] of 0.178 µM.
In turn, `C[C@H](c1ccccc1)N1C(=O)c2c(c(O)c3nccnc3c2O)C1=O` showed an EC50 in assay [1] of 10.2 µM. Besides, the pCC50 in assay [2] is 4.76. In assay [3], inhibition was half-maximal at 1.05 µM (IC50).
As to `O=C1c2c(c(O)c3nccnc3c2O)C(=O)N1Cc1ccncc1`, in assay [1], the EC50 was > 32.4 µM. Also, the pCC50 in assay [2] is given as <4.49. Besides, the IC50 in assay [3] is 6.76 µM.
For `O=C1c2c(c(O)c3nccnc3c2O)C(=O)N1C1CCNCC1`, the EC50 in assay [1] is > 32.4 µM. For the same compound, in assay [2], the pCC50 is <4.49. Moreover, the IC50 in assay [3] was > 100 µM.
`O=C1c2c(c(O)c3nccnc3c2O)C(=O)N1Cc1ccc(Cl)cc1`: in assay [1], the EC50 is 0.269 µM. The pCC50 in assay [2] is 5.58. Further, 0.417 µM corresponded to half-maximal inhibition in assay [3] (IC50).
With `O=C1c2c(c(O)c3ccccc3c2O)C(=O)N1Cc1ccc(F)cc1`, the EC50 in assay [1] was 20 µM. Also, the pCC50 in assay [2] was 4.59. Moreover, the 50% inhibitory concentration (IC50) in assay [3] was > 100 µM.
For `O=C1c2c(c(O)c3nccnc3c2O)C(=O)N1Cc1cc(Br)ccc1F` the same measures were 0.447 µM, 5.38 and 0.355 µM.
With `O=C1c2c(c(O)c3nccnc3c2O)C(=O)N1Cc1ccc(Br)cc1F`, the EC50 in assay [1] is 2.4 µM. In assay [2], this compound came in with a pCC50 of 5.11. The midpoint of inhibition in assay [3], the IC50, lay at 0.437 µM.
For `O=C1c2c(c(O)c3nccnc3c2O)C(=O)N1Cc1ccc(Cl)c(Cl)c1`, in that order: 0.912 µM, 5.05 and 0.112 µM.
Turning to `O=C1c2c(c(O)c3nccnc3c2O)C(=O)N1Cc1cccc(Br)c1`, the EC50 in assay [1] is 7.41 µM. The pCC50 in assay [2] is on record as 4.49. The IC50 in assay [3] was 0.209 µM.
In assay [1], `O=C1c2c(c(O)c3nccnc3c2O)C(=O)N1CCc1ccccc1` showed an EC50 of 4.9 µM. This compound also had a pCC50 in assay [2] of 5.23. This compound had an IC50 in assay [3] of 2.04 µM.

The record behind these values is ChEMBL document CHEMBL1142728, “Design and optimization of tricyclic phtalimide analogues as novel inhibitors of HIV-1 integrase” (J Med Chem, 2005).
